# Insulin prom act – TRM-6 insulin promoter activation | TRM-6 cells, insulin promoter eGFP reporter, imaging; plate-scaled: unstimulated 0, stimulated control 100 | activation, % at 2 µM | hit rate 0.81% among 130,000;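 active = activation at 2 µM above a set limit, confirmed on inspection of the cell images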;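 also: share of cells whose green reporter signal exceeds an intensity cutoff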
#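 System: human fetal islet-derived TRM-6 cells with tamoxifen-inducible insulin promoter–eGFP reporter; input: seeding density of 1,000 cells per well; buffer or medium: Low-glucose (5.5 mM) medium with tamoxifen; incubation: compound exposure 48 h, 37 °C; measured by: high-content imaging of fixed cells with Hoechst nuclear stain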
# Active calls of the source: *. Only a selection was taken, and hits are over-represented in it overall.
SMILES,Insulin prom act
Cc1cc(SCC(=O)c2cc3ccccc3o2)nc2ccccc12,8
CN(CC(=O)N1CCN(c2ccc(F)cc2)CC1)S(=O)(=O)c1ccc(F)cc1,79*
Cc1cc(C)nc(SCc2nnc(SCC(N)=O)o2)n1,-6
O=C1c2cccc3cccc(c23)C(=O)N1CCCc1n[nH]c(=S)n1-c1ccccc1,0
Cc1ccc(C)c(S(=O)(=O)NCC(=O)Nc2sc3c(c2C(N)=O)CCC(C)C3)c1 (stereo not given),3
COc1ccc(N2CCN(C(CNS(=O)(=O)c3cc(F)ccc3F)c3cccnc3)CC2)cc1 (stereo not given),-6
Cc1cc(C)n(CCCNC(=O)c2ccc(S(=O)(=O)NCc3ccco3)cc2)n1,50
O=C(CSCc1ccccc1)N1CCN(c2ccc(F)cc2)CC1,-4
CCSc1nc2cc(OC)c(OC)cc2c(=O)n1CC,113
Cc1cc(Cl)c(OCCCN2CCCCC2)c(Br)c1,146
CCOC(=O)c1cnc2c(C)c(-c3ccccc3)[nH]n2c1=O,0
O=C1C2C3C=CC(CC3)C2C(=O)N1c1ccccc1[N+](=O)[O-] (stereo not given),-7
CCCc1cc(NCc2ccccn2)n2c(nc3ccccc32)c1C#N,0
CCC(C)(C)NC(=O)C(c1cccn1C)N(C(=O)Cn1nnc2ccccc21)c1ccc(OC)cc1 (stereo not given),150*
CCn1c(-c2ccccc2Cl)nn(CC(=O)Nc2cc(Cl)ccc2Cl)c1=S,103
Cc1cc(C)c(S(=O)(=O)/N=C2/C=C(Sc3ncn[nH]3)C(=O)c3ccccc32)cc1C,178
CN(C)S(=O)(=O)c1ccc(C(=O)OCCn2cnc3c2c(=O)n(C)c(=O)n3C)cc1,7
COC(=O)CCC(=O)Nc1cc(S(=O)(=O)Nc2ccc(Cl)cc2)ccc1N1CCOCC1,103
Nc1cccc(-c2ccc(CO)o2)c1,7
CC(C)[C@H](NC(N)=O)C(=O)NCCc1ccc(Cl)cc1Cl,-6
COc1cc(C2C(C#N)=C(N)OC3=C2C(=O)CC(C)(C)C3)ccc1OC(=O)N1CCOCC1 (stereo not given),600*
N#CC1=C(N)OC2=C(C(=O)CCC2)C1c1ccc(OC(=O)N2CCOCC2)cc1 (stereo not given),0
C=CCOC(=O)C1=C(C)Nc2nnnn2C1c1ccc(OC)cc1OC (stereo not given),3
COc1cc2ncnc(NCc3ccc(C)cc3)c2cc1OC,230*
O=C(c1cccn2c(=O)c3cc(Cl)ccc3nc12)N1CCN(Cc2ccc3c(c2)OCO3)CC1,-9
SMILES,Insulin prom act
CCCOc1ccc2c3c(c(=O)oc2c1OCCC)CCCC3,0
CN(C)CCN(C(=O)c1cccc(Cl)c1)c1nc2c(Cl)cccc2s1,-10
Cc1nc2ccccc2c(=O)n1CC(=O)N1CCOCC1,-7
COc1cccc(C(=O)Nc2cccc(C(=O)NCC(C)C)c2)c1,1
CCOC(=O)c1c(C)c(C(=O)NCc2cccnc2)c(C)n1CC,-9
CN(C)c1ccc(/C=C/C=C2/SC(=S)N(c3ccccc3)C2=O)cc1,296*
COc1ccc(NS(=O)(=O)c2cc(C(=O)N3CCN(C(C)=O)CC3)ccc2Cl)cc1,7
N#C/C(=C\c1sc(N2CCOCC2)nc1-c1ccccc1)C(=O)Nc1cccc2ccccc12,223*
O=C(NCCN1CCOCC1)C1CCN(S(=O)(=O)N2CCCC2)CC1,7
COc1ccc(CNC(=O)CSc2ncnc3ccccc23)cc1OC,-9
Cc1nonc1NC(=O)Nc1cccnc1,-7
O=C1OCC2=C1C(c1ccc(F)cc1)c1cc3c(cc1N2)OCCO3 (stereo not given),127
COn1c(SCc2ccc(Cl)cc2)nc2ccccc2c1=O,77*
CCOC(=O)C1CCCN(C(=O)C2CC(=O)N(c3ccc(C)cc3)C2)C1 (stereo not given),-15
CCN(CC)S(=O)(=O)c1ccc2c3c(cccc13)C(=O)N2,-71
CCNC(=S)NNC(=O)c1ccc(OC(F)F)cc1,-10
CCOC(=O)c1cnc(SCc2cccc3ccccc23)nc1N,0
O=C(CCCCl)NC(=S)Nc1cc(C(F)(F)F)ccc1N1CCOCC1,-2
CC(C)OP(=O)(c1ccc(N(C)C)cc1)C(O)c1ccncc1 (stereo not given),-8
O=[N+]([O-])c1cc(CN2CCN(c3ccccc3)CC2)c(O)c2ncccc12,330*
CCOC(=O)C1CCN(C(=O)Cc2cccs2)CC1,7
COC(=O)c1ccc(OC)c(CSc2nnc(-c3ccc(C(C)(C)C)cc3)o2)c1,508*
O=C(O)C(NS(=O)(=O)c1ccc(F)cc1)c1ccccc1 (stereo not given),-6
OC(CN1C2=NCCN2c2ccccc21)c1ccc(Br)cc1 (stereo not given),-3
CNS(=O)(=O)c1cccc(C(=O)OCc2cc(=O)n3cc(Br)ccc3n2)c1,10
SMILES,Insulin prom act
CCOC(=O)c1c(NC(=O)Cc2cccs2)sc(C(=O)NC2CCCC2)c1C,3
CCOCCCn1c(=S)[nH]c2cc(C(=O)N3CCC(C(N)=O)(N4CCCCC4)CC3)ccc2c1=O,-7
CCOc1ccc(NC(=O)CCn2cccc2)cc1,-73
C=CCn1c(SCC(=O)c2ccc(OC)cc2)nnc1-c1cc2cccc(OC)c2o1,-5
Cc1ncc([N+](=O)[O-])n1CC(=O)NCc1ccccc1,-7
C=CCn1c(COc2cccc3cccnc23)nnc1SCC(=O)O,0
O=C(COc1ccc(Cl)cc1)Nc1ccccc1C(=O)NCc1ccco1,438*
CC(=O)c1ccc2cccc3c2c1N=CN3C,130*
CC(C)CNC(=O)CO/N=C/c1ccccc1Cl,108
Cc1ccc(S(=O)(=O)Nc2cccc(C(=O)Nc3cc(C)ccn3)c2)cc1,7
COc1ccccc1NCC(=O)N/N=C(\C)c1cccs1,0
COc1ccc(C2CC(=O)N(CCCN(C)CCc3ccc(OC)c(OC)c3)C2)cc1 (stereo not given),-7
COc1ccc(OCC(=O)Nc2ccc(N3CCN(C(=O)c4ccccc4C)CC3)cc2)cc1,0
Cc1cccc(N(NC(=O)C(C)(C)O)C(=O)c2ccccc2)c1,0
O=C(/C=C/c1ccco1)NC(=S)Nc1cc(C(F)(F)F)ccc1N1CCOCC1,211*
CC1(C)CC(=O)C=C(NC2=CC3OC(c4ccccc4)OCC3OC2=O)C1 (stereo not given),-7
CCN1/C(=C/C(C)=C/c2sc3ccccc3[n+]2CC)Sc2ccccc21,641*
CC(C)(C)c1cc(C(=O)N2CCN(c3ncccn3)CC2)ccn1,-64
CCOc1ccc(C2OC34CCCCC3C(C#N)(C#N)C2(C#N)C(=N)O4)cc1OC (stereo not given),-6
COc1ccc[nH]c1=O,154*
CCCN1CNc2c(c(=O)[nH]c(=S)n2CCc2ccccc2)C1,0
COc1cccc(NC(=O)CCc2nc(-c3ccccc3F)no2)c1,0
Cc1ccc(NC(=O)c2ccc(C(C)(C)C)cc2)cc1-n1cnnn1,8
COc1cccc(C(=O)NC(=S)Nc2ccc(N(C)C)cc2)c1,-9
CCn1c(Cc2ccccc2)nnc1SCC(=O)Nc1ccc2c(c1)OCCO2,6
COc1ccc(CCNC(=O)Cn2nc([N+](=O)[O-])c(Br)c2C)cc1OC,0
CCOC(=O)CS(=O)(=O)c1ccccc1,0

# Screens from PubChem.
